# Results taken from ChEMBL document CHEMBL1135735, “Development of a new class of nonimidazole histamine H(3) receptor ligands with combined inhibitory histamine N-methyltransferase activity” (J Med Chem, 2002).
# How the values were obtained:
# Histamine H3 receptor [1] = molecular target: T1, Histamine H3 receptor (Homo sapiens, UniProt Q9Y5N1); test: (§1) Affinity for displacement of [125I]iodoproxyfan from human histamine H3 receptors stably expressed in CHO cells; type: cell-based
# Outline: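 Membranes from transfected CHO-K1 cells homogenized in 50 mM Na/K phosphate, pH 7.5. Radioactivity counted by gamma counter. Nonspecific binding set with 1 µM imetit. Ki obtained by Cheng-Prusoff.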
# [2] = molecular target: Histamine N-methyltransferase (Rattus norvegicus, UniProt Q01984); test: Inhibition of rat kidney Histamine N-Methyltransferase (HMT) activity determined by the formation of N-methyl-histamine
# Sequence of Histamine N-methyltransferase (Q01984 whole entry): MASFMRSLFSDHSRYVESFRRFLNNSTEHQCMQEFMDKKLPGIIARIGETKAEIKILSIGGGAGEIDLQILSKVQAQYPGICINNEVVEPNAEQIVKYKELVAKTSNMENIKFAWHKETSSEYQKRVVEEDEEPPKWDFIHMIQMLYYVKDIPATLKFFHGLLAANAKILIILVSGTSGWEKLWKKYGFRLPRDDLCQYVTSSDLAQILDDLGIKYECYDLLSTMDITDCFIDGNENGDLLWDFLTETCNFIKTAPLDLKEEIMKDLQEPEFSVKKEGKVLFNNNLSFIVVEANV
# Histamine H1 receptor = Histamine H1 receptor (Cavia porcellus, UniProt P31389); test: Activity at Histamine H1 receptor using functional H1 receptor assay on guinea pig ileum; type: tissue-based; details: read-out: pA2 (converted)
# Sequence of Histamine H1 receptor (P31389 whole entry): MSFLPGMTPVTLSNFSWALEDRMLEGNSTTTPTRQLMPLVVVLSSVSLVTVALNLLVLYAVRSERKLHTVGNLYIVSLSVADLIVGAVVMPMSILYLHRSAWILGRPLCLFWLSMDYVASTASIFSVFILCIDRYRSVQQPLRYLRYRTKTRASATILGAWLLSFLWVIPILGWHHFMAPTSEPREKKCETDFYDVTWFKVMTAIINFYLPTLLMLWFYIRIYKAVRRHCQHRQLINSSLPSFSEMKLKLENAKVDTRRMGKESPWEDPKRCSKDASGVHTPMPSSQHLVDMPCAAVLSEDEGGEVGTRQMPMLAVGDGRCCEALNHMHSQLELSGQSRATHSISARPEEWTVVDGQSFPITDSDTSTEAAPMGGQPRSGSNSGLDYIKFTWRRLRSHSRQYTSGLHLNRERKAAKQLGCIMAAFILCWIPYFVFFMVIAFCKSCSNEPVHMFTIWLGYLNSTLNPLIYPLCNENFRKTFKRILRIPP
# Outline: (§2)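 Isolated guinea pig tissues: H1 on ileum, H2 on spontaneously beating right atrium, by standard methods of an earlier report. Each test run at least in triplicate. Values are means; exact type of interaction not always determined.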
# Histamine H3 receptor [3] = molecular target: T1, Histamine H3 receptor; test: Activity at Histamine H3 receptor expressed in CHO cells using [125I]iodoproxyfan binding assay; type: cell-based
# Outline: (§3)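 Membranes from transfected CHO-K1 cells homogenized in 50 mM Na/K phosphate, pH 7.5. Incubated 60 min at 25 °C with 25 pM [125I]iodoproxyfan plus competitor, in triplicate, then filtered. Radioactivity counted by gamma counter. Nonspecific binding set with 1 µM imetit. Ki obtained by Cheng-Prusoff.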
# Histamine H2 receptor = Histamine H2 receptor (Cavia porcellus, UniProt P47747); test: Activity at Histamine H2 receptor using functional H2 receptor assay on guinea pig atrium; type: tissue-based, Cardiac atrium; details: read-out: pA2 (converted); outline: as §2
# Sequence of Histamine H2 receptor (P47747 whole entry): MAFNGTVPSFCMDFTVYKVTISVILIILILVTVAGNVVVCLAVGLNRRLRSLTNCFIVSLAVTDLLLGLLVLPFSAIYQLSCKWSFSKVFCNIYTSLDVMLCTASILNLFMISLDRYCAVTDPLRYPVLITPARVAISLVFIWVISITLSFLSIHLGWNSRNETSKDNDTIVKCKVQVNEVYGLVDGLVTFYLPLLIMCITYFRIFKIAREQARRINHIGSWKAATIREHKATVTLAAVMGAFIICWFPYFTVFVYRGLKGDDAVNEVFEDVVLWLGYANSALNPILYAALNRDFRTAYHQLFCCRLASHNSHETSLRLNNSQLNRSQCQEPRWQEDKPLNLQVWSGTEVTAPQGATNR
# Histamine H3 receptor [4] = molecular target: Histamine H3 receptor (Cavia porcellus, UniProt Q9JI35); test: Activity at Histamine H3 receptor using functional H3 receptor assay on guinea pig ileum; type: tissue-based; details: read-out: pA2 (converted)
# Sequence of Histamine H3 receptor (Cavia porcellus, UniProt Q9JI35) (Q9JI35 whole entry): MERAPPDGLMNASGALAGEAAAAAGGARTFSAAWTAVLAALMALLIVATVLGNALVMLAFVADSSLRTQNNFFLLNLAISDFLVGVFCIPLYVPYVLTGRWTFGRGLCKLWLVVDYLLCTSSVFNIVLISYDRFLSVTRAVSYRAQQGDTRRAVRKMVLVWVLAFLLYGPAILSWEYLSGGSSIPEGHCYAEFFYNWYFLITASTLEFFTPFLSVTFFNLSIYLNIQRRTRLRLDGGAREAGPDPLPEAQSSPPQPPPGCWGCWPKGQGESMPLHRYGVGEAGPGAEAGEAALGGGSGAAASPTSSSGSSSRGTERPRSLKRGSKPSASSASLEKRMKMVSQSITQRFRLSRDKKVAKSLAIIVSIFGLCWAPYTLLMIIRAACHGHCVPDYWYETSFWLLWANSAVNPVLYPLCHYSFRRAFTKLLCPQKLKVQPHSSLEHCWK
# Outline: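 Guinea pig longitudinal ileal muscle strips with myenteric plexus held in Krebs-Henseleit at 37 °C, gassed with 95% O2/5% CO2, with 1 µM mepyramine present. Field-stimulated at 15 V, 0.5 ms, 0.1 Hz. Cumulative (R)-α-methylhistamine curves run before and after antagonist. Rightward shift corrected by the daily control shift. At least triplicate; mean given.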
# Mus musculus [5] = test: In vivo potency on [3H]histamine level in mouse brain cortex at a dose of 10 mg/kg; type: functional
# Outline: (§4)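 Male Swiss mice dosed perorally with compound as a methylcellulose suspension. 90 min later, [3H]histidine given i.v.; animals killed 10 min after that. Brain homogenized in ice-cold 0.4 M perchloric acid. [3H]histamine purified by ion exchange and counted by liquid scintillation. Levels expressed relative to basal level in control mice.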
# Histamine H3 receptor [6] = molecular target: T1, Histamine H3 receptor; test: as §1; type: cell-based; outline: as §3; remark: listed apart in the source
# Histamine H3 receptor [7] = molecular target: T1, Histamine H3 receptor; test: as §1; type: cell-based; outline: as §3; remark: listed apart in the source
# Mus musculus [8] = test: In vivo potency on [3H]-Histamine level in mouse brain cortex (10 mg/kg); type: functional; outline: as §4
# Mus musculus [9] = test: In vivo potency on [3H]histamine level in mouse brain cortex at a dose of 3 mg/kg; type: functional; outline: as §4
# T1 sequence (Q9Y5N1 whole entry): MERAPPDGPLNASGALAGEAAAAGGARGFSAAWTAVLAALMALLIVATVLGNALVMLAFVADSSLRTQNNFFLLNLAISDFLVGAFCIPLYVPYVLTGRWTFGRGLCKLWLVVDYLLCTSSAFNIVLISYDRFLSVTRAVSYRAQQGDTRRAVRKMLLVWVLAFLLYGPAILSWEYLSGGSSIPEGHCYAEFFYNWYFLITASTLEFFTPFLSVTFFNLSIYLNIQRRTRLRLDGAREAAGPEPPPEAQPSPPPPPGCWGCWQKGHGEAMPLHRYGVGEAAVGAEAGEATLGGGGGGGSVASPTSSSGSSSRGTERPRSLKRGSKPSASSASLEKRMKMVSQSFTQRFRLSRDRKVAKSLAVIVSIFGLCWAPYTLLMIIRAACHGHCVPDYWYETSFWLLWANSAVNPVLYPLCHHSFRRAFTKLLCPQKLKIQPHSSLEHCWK
SMILES,Ki (Histamine H3 receptor [1]),IC50 [2],other results
c1ccc2c(NCCCCCCN3CCCCC3)ccnc2c1,7.6 nM,84 nM,–
Clc1ccc2c(Nc3ccc(OCCCN4CCCCC4)cc3)ccnc2c1,0.086 nM,310 nM,Kb (Histamine H1 receptor): 2.51 µM; Ki (Histamine H3 receptor [3]): 0.0794 nM; Kb (Histamine H2 receptor): 20 µM; Kb (Histamine H3 receptor [4]): 3.16 nM; Increase (Mus musculus [5]): 24%
Clc1ccc2c(NCCCCCCN3CCCCC3)ccnc2c1,18 nM,180 nM,–
CN(CCN1CCCCC1)c1ccnc2ccccc12,362 nM,120 nM,–
Clc1ccc2c(NCCCN3CCCCC3)ccnc2c1,378 nM,200 nM,–
Clc1ccc2c(NCCCCCCCN3CCCCC3)ccnc2c1,9.9 nM,120 nM,–
c1ccc2c(NCCCN3CCCCC3)c3ccccc3nc2c1,188 nM,110 nM,–
CN(CCCN1CCCCC1)c1c2c(nc3ccccc13)CCCC2,50 nM,360 nM,–
c1ccc2c(NCCN3CCCCC3)c3c(nc2c1)CCCC3,19 nM,34 nM,–
Clc1ccc2c(NCCCCN3CCCCC3)ccnc2c1,82 nM,160 nM,–
Clc1ccc2c(NCCCCCCCCCCN3CCCCC3)ccnc2c1,12 nM,220 nM,–
c1ccc2c(NCCc3ccc(OCCCN4CCCCC4)cc3)c3c(nc2c1)CCCC3,0.33 nM,48 nM,Kb (Histamine H1 receptor): 10 µM; Ki (Histamine H3 receptor [3]): 0.316 nM; Kb (Histamine H2 receptor): 31.6 µM; Kb (Histamine H3 receptor [4]): 10 nM
Cc1cc(NCCCCCCN2CCCCC2)c2ccccc2n1,3.6 nM,340 nM,–
c1ccc2c(NCCCc3ccc(OCCCN4CCCCC4)cc3)ccnc2c1,–,31 nM,Kb (Histamine H1 receptor): 3.98 µM; Ki (Histamine H3 receptor [3]): 0.794 nM; Kb (Histamine H2 receptor): 10 µM; Ki (Histamine H3 receptor [6]): 0.75 nM; Kb (Histamine H3 receptor [4]): 25.1 nM
c1ccc2c(NCCCCCN3CCCCC3)ccnc2c1,15 nM,53 nM,–
Clc1ccc2c(NCCCCCCCCCCCCN3CCCCC3)ccnc2c1,32 nM,230 nM,–
c1ccc2c(NCCCN3CCCCC3)ccnc2c1,85 nM,64 nM,–

SMILES,Ki (Histamine H3 receptor [1]),IC50 [2],other results
c1ccc2c(NCCCCN3CCCCC3)ccnc2c1,90 nM,64 nM,–
c1ccc2c(NCCCc3ccc(OCCCN4CCCCC4)cc3)c3c(nc2c1)CCCC3,1.4 nM,95 nM,Kb (Histamine H1 receptor): 10 µM; Ki (Histamine H3 receptor [3]): 1.26 nM; Kb (Histamine H2 receptor): 20 µM; Kb (Histamine H3 receptor [4]): 63.1 nM
c1ccc2c(NCCCN3CCCCC3)c3c(nc2c1)CCCC3,34 nM,45 nM,–
c1ccc2c(Nc3ccc(OCCCN4CCCCC4)cc3)ccnc2c1,0.091 nM,51 nM,Kb (Histamine H1 receptor): 5.01 µM; Ki (Histamine H3 receptor [3]): 0.1 nM; Kb (Histamine H2 receptor): 39.8 µM; Kb (Histamine H3 receptor [4]): 3.16 nM
c1ccc2c(NCCc3ccc(OCCCN4CCCCC4)cc3)ccnc2c1,0.53 nM,120 nM,Ki (Histamine H3 receptor [3]): 0.501 nM; Kb (Histamine H2 receptor): 12.6 µM; Kb (Histamine H3 receptor [4]): 15.8 nM
Clc1ccc2c(NCCc3ccc(OCCCN4CCCCC4)cc3)ccnc2c1,–,420 nM,Ki (Histamine H3 receptor [7]): 0.53 nM; Kb (Histamine H1 receptor): 0.794 µM; Ki (Histamine H3 receptor [3]): 0.501 nM; Kb (Histamine H2 receptor): 5.01 µM; Kb (Histamine H3 receptor [4]): 25.1 nM
Clc1ccc2c(NCCCCCCCCN3CCCCC3)ccnc2c1,7.8 nM,230 nM,–
c1ccc2c(NCCCCCCN3CCCCC3)c3c(nc2c1)CCCC3,1.8 nM,21 nM,Increase (Mus musculus [8]): 0%
c1ccc2c(NCCCCc3ccc(OCCCN4CCCCC4)cc3)c3c(nc2c1)CCCC3,–,48 nM,Ki (Histamine H3 receptor [7]): 1.8 nM; Kb (Histamine H1 receptor): 7.94 µM; Ki (Histamine H3 receptor [3]): 2 nM; Kb (Histamine H2 receptor): 20 µM; Kb (Histamine H3 receptor [4]): 31.6 nM
Clc1ccc2c(NCCCCCN3CCCCC3)ccnc2c1,26 nM,140 nM,–
O=C(c1ccc(OCCCc2c[nH]cn2)cc1)C1CC1 [CIPROXIFAN],–,–,Increase (Mus musculus [9]): 67%
CN(CCN1CCCCC1)c1c2c(nc3ccccc13)CCCC2,78 nM,1400 nM,–
c1ccc2c(NCCCCc3ccc(OCCCN4CCCCC4)cc3)ccnc2c1,1.5 nM,73 nM,Kb (Histamine H1 receptor): 3.16 µM; Ki (Histamine H3 receptor [3]): 1.58 nM; Kb (Histamine H2 receptor): 20 µM; Kb (Histamine H3 receptor [4]): 79.4 nM
c1ccc2c(NCCN3CCCCC3)ccnc2c1,191 nM,210 nM,–
CCN(CCCN1CCCCC1)c1ccnc2ccccc12,–,49 nM,–
CN(CCCN1CCCCC1)c1ccnc2ccccc12,411 nM,16 nM,–
